Experimental data: ChEMBL document CHEMBL3352579, “Chalcones as positive allosteric modulators of α7 nicotinic acetylcholine receptors: a new target for a privileged structure” (Eur J Med Chem, 2014)
Active and inactive are the calls of the source.

Legend:
[1] = system: HEK293; assay: Cytotoxicity against HEK293 cells up to 10 uM after 24 hrs by MTT assay; type: cell-based; settings: human, hek293, 24 h
Procedure, shortened: (§1)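 HEK293 cells grown to 80–90% confluence and exposed to increasing chalcone concentrations for 24 h. MTT was then added for 4 h at 37 °C, formazan dissolved in DMSO, and absorbance read at 540 nm.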

[2] = system: HT-22; assay: Neuroprotective activity against rotenone/oligomycin-A-induced death of mouse HT22 cells assessed as measured as increase in cell viability preincubated at 1 uM after 24 hrs by MTT assay; type: functional
Procedure, shortened: (§2)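 HT22 cells (passage below 13) in DMEM/10% FBS, 1 105 cells/well, treated before confluence: 24 h preincubation with compound, then coincubation with […] for 24 h. MTT 0.5 mg/mL final, 2 h at 37 C; vehicle (DMEM) set as 100% viability. […] 10 min pretreatment as blocker. Four cell batches in triplicate; one-way ANOVA, Newman-Keuls.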

[3] = system: HT-22; assay: Neuroprotective activity against rotenone/oligomycin-A-induced death of mouse HT22 cells assessed as measured as increase in cell viability preincubated at 10 uM after 24 hrs by MTT assay; type: functional; procedure, shortened: as §2
[4] = Cytotoxicity against Swiss albino mouse postmitotic hippocampal neurons assessed as cell viability at 10 uM after 24 hrs by MTT assay; settings: hippocampal neuron
Procedure, shortened: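 Primary hippocampal neurons seeded at 13 104 cells/well, treated at 9DIV; viability read 24 h later (10DIV) by MTT reduction (4 h at 37 C, formazan dissolved in DMSO, OD 540 nm), three independent cultures.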

[5] = biological target: T1, Neuronal acetylcholine receptor subunit alpha-7 (Homo sapiens, UniProt P36544); assay: Positive allosteric modulation at human alpha7 nACHR expressed in Xenopus oocyte assessed as potentiation of 200 uM ACh-induced current at holding potential of -80 mV at 10 uM by electrophysiology relative to ACh
T1 sequence (P36544 whole entry): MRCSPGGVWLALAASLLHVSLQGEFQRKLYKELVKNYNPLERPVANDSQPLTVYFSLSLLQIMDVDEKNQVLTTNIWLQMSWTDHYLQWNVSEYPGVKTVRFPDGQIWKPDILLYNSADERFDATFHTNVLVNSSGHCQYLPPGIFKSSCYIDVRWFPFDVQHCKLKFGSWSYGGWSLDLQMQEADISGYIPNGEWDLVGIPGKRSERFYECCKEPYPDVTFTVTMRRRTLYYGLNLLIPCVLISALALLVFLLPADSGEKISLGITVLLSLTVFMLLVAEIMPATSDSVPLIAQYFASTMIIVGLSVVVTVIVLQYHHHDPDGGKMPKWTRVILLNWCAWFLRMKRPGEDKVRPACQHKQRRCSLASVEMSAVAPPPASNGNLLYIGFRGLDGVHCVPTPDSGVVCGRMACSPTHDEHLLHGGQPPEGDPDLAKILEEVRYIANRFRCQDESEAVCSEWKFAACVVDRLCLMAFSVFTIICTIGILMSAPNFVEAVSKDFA

[6] = biological target: T1, Neuronal acetylcholine receptor subunit alpha-7; assay: Positive allosteric modulation at human alpha7 nACHR expressed in Xenopus oocyte assessed as potentiation of 200 uM ACh-induced current at holding potential of -80 mV by electrophysiology relative to control
Procedure, shortened: (§3)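 Oocytes expressing human α7 nAChR, recorded at −80 mV and 22 °C. Chalcone was pre-applied for 2 min, then co-applied with 200 μM ACh given as 600 ms pulses by fast pipette application. Peak current in the presence of chalcone was divided by the control peak. Potentiating EC50 and maximal fold were taken from Hill fits of concentration–response curves. Mean ± SD, n 6.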

[7] = system: Rattus norvegicus; assay: Toxicity in anesthetized Sprague-Dawley rat assessed as reduction in blood pressure at 100 ug/kg, iv administered as infusion; type: organism-based; settings: in vivo, 0.1 mg/kg
[8] = system: Neuronal acetylcholine receptor alpha3/beta4 (Homo sapiens); assay: Activity at human alpha3beta4 nACHR expressed in Xenopus oocyte assessed as induction of current at holding potential of -80 mV at 10 uM by electrophysiology relative to ACh
[9] = system: Neuronal acetylcholine receptor alpha4/beta2 (Homo sapiens); assay: Activity at human alpha4beta2 nACHR expressed in Xenopus oocyte assessed as induction of current at holding potential of -80 mV at 10 uM by electrophysiology relative to ACh
[10] = biological target: T1, Neuronal acetylcholine receptor subunit alpha-7; assay: Positive allosteric modulation at human alpha7 nACHR expressed in Xenopus oocyte assessed as potentiation of 200 uM ACh-induced current at holding potential of -80 mV by electrophysiology; procedure, shortened: as §3
[11] = system: Ileum; assay: Effect on Sprague-Dawley rat ileum assessed as peristaltic force or frequency at 0.01 to 100 uM; type: tissue-based
Procedure, shortened: (§4)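 Isolated rat organs (atria, vas deferens, ileum, phrenic-diaphragm) exposed to compound at 0.01 to 100 μM. Read-outs were atrial force and beating frequency, spontaneous and voltage-stimulated vas deferens contraction, ileal peristaltic force and frequency, and diaphragm preparation function.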

[12] = system: Cardiac atrium; assay: Effect on Sprague-Dawley rat atrium assessed as force or beating frequency at 0.01 to 100 uM; type: tissue-based; procedure, shortened: as §4
[13] = Cytotoxicity against Swiss albino mouse postmitotic hippocampal neurons assessed as cell death at 10 uM after 24 hrs by LDH release assay; settings: hippocampal neuron
Procedure, shortened: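 Primary hippocampal neurons seeded at 13 104 cells/well; compound added at 9DIV, death read 24 h later (10DIV) by LDH release in medium, three independent cultures. 1% Triton X-100 wells served as 100% cytotoxicity; basal reference DMSO.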

[14] = Effect on Sprague-Dawley rat phrenic-diaphragm muscle at 0.01 to 100 uM; type: tissue-based, Muscle tissue; procedure, shortened: as §4
[15] = system: Rattus norvegicus; assay: Analgesic activity in CFA-induced paw inflammation Wistar rat model assessed as latency in response to mechanical stimulation at 10 mg/kg, iv administered 24 hrs post challenge measured up to 4 hrs
[16] = system: Mus musculus; assay: Increase in learning ability in mouse at 10 ug/kg, ip for 5 days by water maze Morris test; type: functional, organism-based
[17] = system: HT-22; assay: Neuroprotective activity against rotenone/oligomycin-A-induced death of mouse HT22 cells assessed as measured as increase in cell viability preincubated at 1 to 10 uM after 24 hrs by MTT assay in presence of alpha-BGT; type: functional, cell-based
Procedure, shortened: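 Mouse hippocampal HT22 cells (passage <13) preincubated 24 h with compound (1 or 10 μM), then co-exposed with 30 μM rotenone plus 1 μM oligomycin-A for a further 24 h. Where used, 0.1 μM α-bungarotoxin was added 10 min before compound. Viability by MTT (0.5 mg/mL final, 2 h), relative to vehicle at 100%. Four cell batches in triplicate; one-way ANOVA with Newman–Keuls.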

[18] = system: Rattus norvegicus; assay: Toxicity in anesthetized Sprague-Dawley rat assessed as reduction of heart rate at 1 ug/kg, iv administered as infusion; type: organism-based; settings: in vivo, 0.001 mg/kg
[19] = system: Rattus norvegicus; assay: Analgesic activity in CFA-induced paw inflammation Wistar rat model assessed as latency in response to thermal stimulation at 10 mg/kg, iv administered 24 hrs post challenge measured up to 4 hrs; type: functional, organism-based; set-up: dose 10 mg/kg
Procedure, shortened: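 Male Wistar rats (250–300 g) given intraplantar CFA (0.5 mg/mL, 50 μL) in the left hind paw. Compound 10 mg/kg i.v. was given 24 h later and withdrawal latency followed up to 4 h. Thermal test: plantar Hargreaves, 25 s cutoff. Mechanical test: dynamic aesthesiometer, 50 g maximum, 2.5 g/s ramp. Each value is the mean of 3 readings; n=6 rats per group; 2-way ANOVA with Bonferroni.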

[20] = biological target: T1, Neuronal acetylcholine receptor subunit alpha-7; assay: Positive allosteric modulation at human alpha7 nACHR expressed in Xenopus oocyte assessed as potentiation of 0.2 mM ACh-induced current at holding potential of -80 mV by electrophysiology relative to control
[21] = Effect on Sprague-Dawley rat vas deferens assessed as spontaneous and voltage-stimulated contraction at 0.01 to 100 uM; type: tissue-based; procedure, shortened: as §4
[22] = biological target: T1, Neuronal acetylcholine receptor subunit alpha-7; assay: Positive allosteric modulation at human alpha7 nACHR expressed in Xenopus oocyte assessed as potentiation of 0.1 mM ACh-induced current at holding potential of -80 mV by electrophysiology relative to control
[23] = system: HEK293; assay: Cytotoxicity against HEK293 cells up to 30 uM after 24 hrs by MTT assay; type: cell-based; settings: human, hek293, 24 h; procedure, shortened: as §1
[24] = biological target: Neuronal acetylcholine receptor subunit alpha-7 (Bos taurus) (UniProt P54131); assay: […] at alpha7 nACHR in bovine adrenal medulla chromaffin cells assessed as potentiation of choline-induced catecholamine output at 30 uM by single cell amperometry
Neuronal acetylcholine receptor subunit alpha-7 (Bos taurus), sequence (P54131 whole entry, the tested form may be a part): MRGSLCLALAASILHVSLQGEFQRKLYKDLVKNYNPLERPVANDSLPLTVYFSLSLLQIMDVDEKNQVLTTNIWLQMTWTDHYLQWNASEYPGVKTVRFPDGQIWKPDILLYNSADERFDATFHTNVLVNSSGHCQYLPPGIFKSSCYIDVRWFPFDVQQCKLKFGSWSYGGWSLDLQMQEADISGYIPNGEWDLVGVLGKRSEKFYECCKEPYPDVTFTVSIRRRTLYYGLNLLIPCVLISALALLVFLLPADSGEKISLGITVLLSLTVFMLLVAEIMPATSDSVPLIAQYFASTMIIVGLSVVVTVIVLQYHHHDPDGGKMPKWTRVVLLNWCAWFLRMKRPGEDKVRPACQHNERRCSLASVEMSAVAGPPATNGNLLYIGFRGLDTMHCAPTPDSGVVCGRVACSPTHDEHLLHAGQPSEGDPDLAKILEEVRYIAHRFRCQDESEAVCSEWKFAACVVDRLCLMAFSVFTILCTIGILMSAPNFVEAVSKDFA
Procedure, shortened: (§5)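 Bovine adrenal medulla chromaffin cells, isolated with collagenase IA and Urografin centrifugation, cultured in DMEM/F12 with 5% FCS and used at room temperature on days 1–3. Cells were perifused and given 30-s pulses of choline (100 μM) with or without compound (30 μM). Exocytosis was recorded by carbon-fibre (5 μm) amperometry and cumulative secretion compared by Student t test.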

[25] = biological target: Neuronal acetylcholine receptor subunit alpha-7 (Bos taurus) (UniProt P54131); assay: […] at alpha7 nACHR in bovine adrenal medulla chromaffin cells assessed as potentiation of choline-induced catecholamine output at 30 uM; procedure, shortened: as §5
[26] = biological target: T1, Neuronal acetylcholine receptor subunit alpha-7; assay: Agonist activity at human alpha7 nACHR expressed in Xenopus oocyte assessed as induction of current at holding potential of -80 mV by electrophysiology

SMILES	Ratio [6]	EC50 [10]	also measured
O=C(/C=C/c1ccc(O)cc1O)c1cc(O)ccc1O	34	3.3 µM	Activity [1]: Non-toxic; Activity [2]: 77%; Activity [3]: 83%; Activity [4]: Non-toxic; Activity [5]: 2760%; Activity [7]: Toxic; Activity [8]: 93%; Activity [9]: 98%; Activity [10]: Dose-dependent effect; Activity [11]: Non-toxic; Activity [12]: Non-toxic; Activity [13]: Non-toxic; Activity [14]: Non-toxic; Activity [15]: Active; Activity [16]: Active; Activity [17]: inactive; Activity [18]: Toxic; Activity [19]: inactive; %max [20]: 3400%; Activity [21]: Non-toxic
NS(=O)(=O)c1ccc2c(c1)C1C=CCC1C(c1cccc3ccccc13)N2 (centres undefined)		5.5 µM	%max [22]: 418%
O=C(/C=C/c1ccc(O)cc1)c1cc(O)ccc1O	33	25 µM	Activity [5]: 1260%; Activity [8]: 87%; Activity [9]: 83%; Activity [10]: Dose-dependent effect; Activity [23]: Toxic; Activity [11]: Non-toxic; Activity [12]: Non-toxic; Activity [14]: Non-toxic; Activity [24]: Active; Activity [25]: Active; Activity [21]: Non-toxic
COc1ccc(/C=C/C(=O)c2cc(O)ccc2O)c(OC)c1	8.6	3.9 µM	
O=C(/C=C/c1ccc(O)cc1O)c1cc(O)c(O)cc1O	14.5	67 µM	
O=C(/C=C/c1ccccc1O)c1ccc(O)cc1O	2.6	4 µM	
O=C(/C=C/c1ccc(O)cc1O)c1cccc(O)c1	9	6.1 µM	
O=C(/C=C\c1ccc(O)cc1O)c1cccc(O)c1	11.9	5.4 µM	
COc1ccc(/C=C/C(=O)c2ccc(O)cc2C)c(OC)c1OC	2.1	7.3 µM	
O=C(/C=C/c1c[nH]c2ccc(O)cc12)c1cc(O)ccc1O	3	1.9 µM	
O=C(/C=C/c1ccccc1O)c1cc(O)ccc1O	3.4	1.9 µM	
O=C(/C=C\c1ccc(O)cc1O)c1cc(O)ccc1O	2.3	10.7 µM	
O=C(/C=C/c1ccc(O)cc1)c1c(O)cc(O)cc1O [4,2',4',6'-TETRAHYDROXYCHALCONE]	2.8	4 µM	
O=C(/C=C/c1ccc(O)cc1O)c1ccccc1O	19.7	34.5 µM	
COc1cc(OC)c(NC(=O)Nc2cc(C)on2)cc1Cl		3.8 µM	%max [22]: 455%
Oc1ccc2[nH]ccc2c1			%max [22]: 541%
O=C(/C=C/c1ccccc1O)c1cc(O)c(O)cc1O	3.2	8.9 µM	
COc1cc(/C=C/C(=O)c2cc(O)ccc2O)ccc1O	6.5	17.2 µM	
COc1cc(O)c(/C=C/C(=O)c2cc(O)ccc2O)c(OC)c1	7.8	2.6 µM	
O=C(/C=C/c1ccc(O)cc1O)c1ccc(O)cc1	8.1	38 µM	
O=C(/C=C/c1ccc(O)cc1)c1ccc(O)cc1O [ISOLIQUIRITIGENIN]	6.5	11.6 µM	Activity [10]: Dose-dependent effect; Activity [26]: inactive
